Laboratory results from ChEMBL document CHEMBL5236549, “Discovery of 2-Sulfinyl-Diazabicyclooctane Derivatives, Potential Oral β-Lactamase Inhibitors for Infections Caused by Serine β-Lactamase-Producing Enterobacterales” (J Med Chem, 2021).

Legend:
[1] = Stability of the compound in phosphate buffer at pH 7.0 assessed as parent compound remaining at 40 degreeC measured after 16 hrs; type: physicochemical; settings: read-out: Stability
How it was run: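 Compound held in pH 7.0 phosphate buffer at 40 °C for 16 h; amount remaining reported as %.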

[2] = Cmax in rat at 5 mg/kg,po by LC/MS/MS analysis; type: ADME, organism-based; design: dose 5 mg/kg, route po; settings: in vivo
How it was run: (§1)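 Plasma of the parent acid measured by LC/MS/MS (methanol precipitation, positive ESI, external standard); oral values follow prodrug dosing (rat fed, dog and monkey fasted). AUC from 0 h to last time point by linear trapezoid; F from oral AUC versus iv AUC of the parent. N = 2 (rat, dog), N = 3 (monkey, mouse).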

[3] = AUC in rat at 5 mg/kg,po by LC/MS/MS analysis; type: ADME, organism-based; design: dose 5 mg/kg, route po; settings: in vivo; how it was run: as §1
[4] = Tmax in rat at 5 mg/kg,po by LC/MS/MS analysis; type: ADME, organism-based; settings: in vivo
[5] = Oral bioavailability in rat at 5 mg/kg by LC/MS/MS analysis; type: ADME, organism-based; settings: in vivo; how it was run: as §1
[6] = Cmax in dog at 10 mg/kg,po by LC/MS/MS analysis; type: ADME, organism-based, Canis lupus familiaris; design: dose 10 mg/kg, route po; settings: in vivo; how it was run: as §1
[7] = AUC in dog at 10 mg/kg,po by LC/MS/MS analysis; type: ADME, organism-based, Canis lupus familiaris; design: dose 10 mg/kg, route po; settings: in vivo; how it was run: as §1
[8] = Tmax in dog at 10 mg/kg,po by LC/MS/MS analysis; type: ADME, organism-based, Canis lupus familiaris; settings: in vivo
[9] = Oral bioavailability in dog at 10 mg/kg by LC/MS/MS analysis; type: ADME, organism-based, Canis lupus familiaris; settings: in vivo; how it was run: as §1
[10] = Cmax in monkey at 10 mg/kg,po by LC/MS/MS analysis; type: ADME, organism-based, Macaca mulatta; design: dose 10 mg/kg, route po; settings: rhesus monkey, in vivo; how it was run: as §1
[11] = AUC in monkey at 10 mg/kg,po by LC/MS/MS analysis; type: ADME, organism-based, Macaca mulatta; design: dose 10 mg/kg, route po; settings: rhesus monkey, in vivo; how it was run: as §1
[12] = Tmax in monkey at 10 mg/kg,po by LC/MS/MS analysis; type: ADME, organism-based, Macaca mulatta; settings: rhesus monkey, in vivo
[13] = Oral bioavailability in monkey at 10 mg/kg by LC/MS/MS analysis; type: ADME, organism-based, Macaca mulatta; settings: rhesus monkey, in vivo; how it was run: as §1
[14] = Cmax in mouse at 10 mg/kg,po by LC/MS/MS analysis; type: ADME, organism-based; design: dose 10 mg/kg, route po; settings: in vivo; how it was run: as §1
[15] = Cmax in mouse at 30 mg/kg,po by LC/MS/MS analysis; type: ADME, organism-based; design: dose 30 mg/kg, route po; settings: in vivo; how it was run: as §1
[16] = Cmax in mouse at 100 mg/kg,po by LC/MS/MS analysis; type: ADME, organism-based; design: dose 100 mg/kg, route po; settings: in vivo; how it was run: as §1
[17] = AUC in mouse at 10 mg/kg,po by LC/MS/MS analysis; type: ADME, organism-based; design: dose 10 mg/kg, route po; settings: in vivo; how it was run: as §1
[18] = AUC in mouse at 30 mg/kg,po by LC/MS/MS analysis; type: ADME, organism-based; design: dose 30 mg/kg, route po; settings: in vivo; how it was run: as §1
[19] = AUC in mouse at 100 mg/kg,po by LC/MS/MS analysis; type: ADME, organism-based; design: dose 100 mg/kg, route po; settings: in vivo; how it was run: as §1
[20] = Oral bioavailability in mouse at 10 mg/kg by LC/MS/MS analysis; type: ADME, organism-based; settings: in vivo; how it was run: as §1
[21] = Oral bioavailability in mouse at 30 mg/kg by LC/MS/MS analysis; type: ADME, organism-based; settings: in vivo; how it was run: as §1
[22] = Oral bioavailability in mouse at 100 mg/kg by LC/MS/MS analysis; type: ADME, organism-based; settings: in vivo; how it was run: as §1
[23] = test system: Klebsiella pneumoniae; assay: Antibacterial activity in ICR mouse infected with Klebsiella pneumoniae SR08667 assessed as reduction in bacterial colony forming units at 10 mg/kg,po administered upto 48 hrs after infection in presence of CTB; type: functional
How it was run: (§2)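 Urinary tract infection model in 5-week-old female ICR mice, N = 5 per arm. 1.2 × 10⁶ CFU given transurethrally, urethra tied for 4 h. Oral dosing at 4, 8, 28 and 32 h post-infection in 0.5% methylcellulose: ceftibuten 30 mg/kg alone, ceftibuten 10 mg/kg plus prodrug 3, 10 or 30 mg/kg, or both at 30 mg/kg. Kidneys homogenized at 4 or 48 h and plated on modified Drigalski agar. Read-out is change in log CFU/kidney versus untreated controls at treatment start.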

[24] = test system: Klebsiella pneumoniae; assay: Antibacterial activity in ICR mouse infected with Klebsiella pneumoniae SR08667 assessed as reduction in bacterial colony forming units at 30 mg/kg,po administered upto 48 hrs after infection in presence of CTB; type: functional; how it was run: as §2
[25] = Toxicity in rat at 600 mg/kg,po administered for two weeks; type: organism-based; settings: in vivo
How it was run: (§3)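 Two-week rat toxicology study with daily oral dosing of prodrug; NOAEL and lethal dose established.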

[26] = Toxicity in rat at > 2000 mg/kg,po administered for two weeks; type: organism-based; settings: in vivo; how it was run: as §3

SMILES: C[S@@+]([O-])[C@@H]1CC[C@@H]2CN1C(=O)N2O[C@H](F)C(=O)OC1CCCCC1
- remaining at 16 h [1]: 56%
- Cmax [2]: 620 ng/mL
- AUC [3]: 1170 ng·h/mL
- Tmax [4]: 0.5 h
- bioavailability [5]: 37.8%
- Cmax [6]: 15800 ng/mL
- AUC [7]: 41200 ng·h/mL
- Tmax [8]: 1 h
- bioavailability [9]: 106%
- Cmax [10]: 7940 ng/mL
- AUC [11]: 15200 ng·h/mL
- Tmax [12]: 1 h
- bioavailability [13]: 54.8%
- Cmax [14]: 5600 ng/mL
- Cmax [15]: 21400 ng/mL
- Cmax [16]: 52000 ng/mL
- AUC [17]: 3900 ng·h/mL
- AUC [18]: 18100 ng·h/mL
- AUC [19]: 50200 ng·h/mL
- bioavailability [20]: 80%
- bioavailability [21]: 122%
- bioavailability [22]: 102%
- Activity [23]: >0.5 log10CFU
- Activity [24]: >1 log10CFU
- Activity [25]: Non-Toxic
- Activity [26]: Non-Toxic
